Data on one molecule can be found in ChEMBL document CHEMBL4028810, “Synthesis and biological evaluation of novel chalcone derivatives as a new class of microtubule destabilizing agents” (Eur J Med Chem, 2017).

For assay [1], the system named is NCI-H460. Nature of the assay: Cell cycle arrest in human NCI-H460 cells assessed as accumulation at G2-phase at 10 uM after 48 hrs by propidium iodide staining based flow cytometric method (reference value: 2.37%). The class given is functional. In general terms: A flow cytometer gives signals particle by particle.
Assay [2] deals with NCI-H460. The assay can be described thus: Cell cycle arrest in human NCI-H460 cells assessed as accumulation at G1-phase at 10 uM after 48 hrs by propidium iodide staining based flow cytometric method (reference value: 75.84%). The class given is functional.
Assay [3] relates to NCI-H460. The assay can be described thus: Induction of apoptosis in human NCI-H460 cells assessed as late apoptotic cells at 5 uM after 24 hrs by Annexin V-FITC/propidium iodide staining based flow cytometric method (reference value: 0.839%). The class given is functional.
For assay [4], the system named is NCI-H460. Nature of the assay: Disruption of mitochondrial membrane potential in human NCI-H460 cells assessed as intact mitochondrial membrane potential at 5 uM after 24 hrs by JC-1 staining based flow cytometric method (reference value: 11.9%). The class given is functional. In a few lines:
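NCI-H460 cells were treated 24 h at 5 or 10 µM, with untreated cells as control. The medium was replaced, and the JC-1 probe was added 20 min later. Cells were then pelleted at 2000 rpm, washed twice in ice-cold PBS and analysed by flow cytometry with excitation at 488 nm and emission at 530 and 590 nm.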

In assay [5] the test system is NCI-H460. The assay can be described thus: Cytotoxicity against human NCI-H460 cells after 48 hrs by MTT assay. The conditions noted are these: NCI-H460, 48 h. The class given is functional, cell-based. In a few lines:
(§1)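 Log-phase cells were seeded at about 1 × 10⁵ cells/mL in 96-well plates and allowed to settle 12 h at 37 °C in 5% CO₂. Compounds were added at five concentrations for 48 h. Absorbance was read at dual wavelength 570/630 nm. Survival was expressed as a percentage of control, and IC50 was calculated by the Bliss method (n = 5). Each test was run in triplicate.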
(Tetrazolium assays rely on reduction of a dye to a coloured formazan, in cell work by metabolically active cells.)

In assay [6] the test system is NCI-H460. Nature of the assay: Induction of apoptosis in human NCI-H460 cells assessed as early apoptotic cells at 5 uM after 24 hrs by Annexin V-FITC/propidium iodide staining based flow cytometric method (reference value: 1.55%). The assay is classed as functional.
A further assay has as its system T-24. The assay can be described thus: Cytotoxicity against human T24 cells after 48 hrs by MTT assay. The conditions noted are these: T-24, 48 h. The assay is classed as functional, cell-based. In a few lines:
as §1

Assay [7] relates to NCI-H460. Nature of the assay: Induction of apoptosis in human NCI-H460 cells assessed as increase in cleaved caspase-9 expression at 5 to 10 uM after 48 hrs by Western blot method. The assay is classed as functional, cell-based. In a few lines: (§2)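 NCI-H460 cells were treated 48 h at various concentrations. Cells were washed in ice-cold PBS and lysed on ice for 20 min, and lysates were spun at 20000 g and 4 °C for 5 min. Protein was quantified by BCA, and equal amounts were run on 12% SDS-PAGE and transferred to PVDF. Membranes were blocked in 5% milk/TBST, probed overnight at 4 °C with primary antibodies (β-actin as reference), then with peroxidase secondary for 2 h. Bands were detected by chemiluminescence.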

Assay [8] concerns NCI-H460. Nature of the assay: Induction of apoptosis in human NCI-H460 cells after 24 hrs by Annexin V-FITC/propidium iodide staining based flow cytometric method. The assay is classed as functional, cell-based.
Assay [9] deals with NCI-H460. The assay can be described thus: Induction of apoptosis in human NCI-H460 cells assessed as necrotic cells at 5 uM after 24 hrs by Annexin V-FITC/propidium iodide staining based flow cytometric method (reference value: 1.84%). The class given is functional.
The test system of assay [10] is NCI-H460. Nature of the assay: Cell cycle arrest in human NCI-H460 cells assessed as accumulation at S-phase at 10 uM after 48 hrs by propidium iodide staining based flow cytometric method (reference value: 21.79%). The assay is classed as functional.
Assay [11] is described as follows: Resistant factor, ratio of IC50 for human A549/TR cells to IC50 for human A549 cells. The assay is classed as functional. In a few lines:
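The resistance index is IC50 on the paclitaxel-resistant line divided by IC50 on the parental sensitive line (A549 or HeLa). Both IC50 values come from the 48 h, five-concentration growth assay with 570/630 nm absorbance read-out and Bliss-method calculation.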

Assay [12] deals with NCI-H460. The assay can be described thus: Induction of apoptosis in human NCI-H460 cells assessed as down regulation of Bcl2 expression after 48 hrs by Western blot method. The class given is functional, cell-based. Put shortly:
as §2
Background: Immunoblotting shows a protein as a band on a membrane.

Calls of active or inactive are those of the source. No cut-off for these calls is given here.

Regarding `COc1ccc(/C=C/C(=O)c2cc(OC)c(OC)c(OC)c2)cc1OCC(=O)Nc1ccccc1Cl`, the Activity was 72.4% in the assay with NCI-H460 [1]; 1.95% in the assay with NCI-H460 [2]; 3.45% in the assay with NCI-H460 [3]; 16.9% with NCI-H460 [4]; 11.9% in the assay with NCI-H460 [6]; “Dose-dependent effect” in the assay on NCI-H460 [8]. The Activity in the assay with NCI-H460 [9] was 1.1%; in the assay on NCI-H460 [10], 20.81%; in the assay on NCI-H460 [12] it was “Dose-dependent effect”. Besides, the results for the IC50 in the assay on NCI-H460 [5] and in the assay on T-24 were 3.75 µM and 5.8 µM, respectively. In the assay with NCI-H460 [7], the result was Active. Moreover, the “Ratio IC50” value in assay [11] stood at 1.2.
